The term half-life denotes the time needed for the level to fall by half in the phase considered. A higher half-life goes with slow decline. What is called inhibition is the share of the control response that was lost under treatment. Read a low inhibition as a weak effect. What is called inhibition in vivo is the change of the read-out against control, counted positive when it falls. High values mean a strong effect, low ones a weak effect. As usually defined, the Inhibition is the share of the control response that was lost under treatment. High values mean strong suppression, low ones little suppression.

The values below come from ChEMBL document CHEMBL1126763, “Nonpeptide angiotensin II receptor antagonists. Synthesis and biological activity of potential prodrugs of benzimidazole-7-carboxylic acids” (J Med Chem, 1993).

Data set [1] in a line: Tested for Half- life in rat liver homogenate (2%). Format: ADME. Summed up:
(§1)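 Prodrugs (final 10 μg/mL) were incubated at 37 °C in rat 1% small intestine homogenate, 2% liver homogenate or 10% plasma. Aliquots taken from 10 s to 30 min were deproteinized with methanol, and the residue was redissolved in 1/15 M phosphate buffer. Released parent acid was measured by HPLC (ODS column, UV 258 nm, 0.01 M KH2PO4/MeCN 55/45). t1/2 was taken from the concentration change; mean ± SD, n = 3.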

The target of data set [2] is T1, Angiotensin II receptor (Rattus norvegicus) (UniProt P29089+P25095+P35351). The data set is described as follows: Inhibitory effect on AII (100 ng/kg iv)-induced pressor response after administration at 0.1 mg/kg po in conscious male Sprague-Dawley rats at 0.5 h. Format: functional, organism-based. Set-up: dose 0.1 mg/kg. A digest of the protocol:
(§2)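 Conscious male Sprague-Dawley rats received test compounds orally at 0.1 mg/kg. AII (100 ng/kg iv) was given as a pressor challenge at each time point after dosing, and percent inhibition of the pressor response was recorded. Experiments were run in duplicate (n = 2); parent drug and one ester used n = 3. Inhibition may vary by less than 30%.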

Data set [3] concerns the target T1, Angiotensin II receptor (Rattus norvegicus). Briefly: Inhibitory activity on AII (100 ng/kg iv)-induced pressor response after administration at 0.1 mg/kg po in conscious male Sprague-Dawley rats at 7 h. Format: functional, organism-based. Also noted: dose 0.1 mg/kg. Summed up: as §2
Data set [4] can be described thus: Tested for half- life in rat small intestine homogenate (1%). Format: ADME. A digest of the protocol: as §1
Data set [5] addresses T1, Angiotensin II receptor (Rattus norvegicus). Briefly: Inhibitory activity on AII (100 ng/kg iv)-induced pressor response after administration at 0.1 mg/kg po in conscious male Sprague-Dawley rats at 5 h. Format: functional, organism-based. Set-up: dose 0.1 mg/kg. Summed up:
as §2

For data set [6] the target is unchanged. The data set is described as follows: Inhibitory activity on AII (100 ng/kg iv)-induced pressor response at 0.1 mg/kg po in conscious male Sprague-Dawley rats at 1 h. Format: functional, organism-based. Also noted: dose 0.1 mg/kg. Summed up: as §2
Data set [7] has the same target. Briefly: Inhibitory activity on AII (100 ng/kg iv)-induced pressor response after administration at 0.1 mg/kg po in conscious male Sprague-Dawley rats at 3 h. The class given is functional, organism-based. Also noted: dose 0.1 mg/kg. A digest of the protocol: as §2
Data set [8] is described as follows: Tested for Half- life in rat plasma homogenate (10%) at 37 degree Centigrade. The class given is ADME. A digest of the protocol: as §1
Data set [9] has as its target T1, Angiotensin II receptor (Rattus norvegicus). The data set is described as follows: Inhibitory activity on AII (100 ng/kg iv)-induced pressor response after administration at 0.1 mg/kg po in conscious male Sprague-Dawley rats at 24 h. The class given is functional, organism-based. Also noted: dose 0.1 mg/kg. A digest of the protocol:
as §2

Data set [10] has the same target. The data set is described as follows: Inhibitory activity on AII (100 ng/kg iv)-induced pressor response after administration at 0.1 mg/kg po in conscious male Sprague-Dawley rats at 2 h. Set-up: dose 0.1 mg/kg. The class given is functional, organism-based. A digest of the protocol: as §2
The subject of data set [11] is Rattus norvegicus. Briefly: Inhibitory activity on AII (100 ng/kg iv) -induced pressor response after administration at 0.1 mg/kg po in Dawley rats at 1 h. Format: functional. A digest of the protocol:
as §2

Data set [12] has as its system Rattus norvegicus. The data set is described as follows: Inhibitory activity on AII (100 ng/kg iv) -induced pressor response after administration at 0.1 mg/kg po in Dawley rats at 0.5 h. Format: functional. A digest of the protocol:
as §2

Data set [13] can be described thus: Tested against A II at (100 ng/kg iv) in Dawley rats (n=2). 24 h. Format: functional. Summed up: as §2

Molecules are shown by their SMILES.

Take `CCCCc1nc2cccc(C(=O)OCOC(=O)C(C)(C)C)c2n1Cc1ccc(-c2ccccc2-c2nn[nH]n2)cc1`: the half-life amounted to 3.61 min in data set [1], 1.08 min in data set [4] and 0.69 min in [8]. Further, the inhibition in [2] turned out to be 58%; in data set [3], 86%; in data set [5], 92%; in [6] it was 90%; in [7] it was 95%; in [9], 50%. The compound further displayed an inhibition in [10] of 96%.

In the case of `CCOc1nc2cccc(C(=O)OC(C)OC(=O)OC3CCCCC3)c2n1Cc1ccc(-c2ccccc2-c2nnn[nH]2)cc1` (stereo not drawn) [CANDESARTAN CILEXETIL], the figures for the half-life in data set [1], in data set [4] and in data set [8] were 2.29 min, 4.92 min and 2.73 min, respectively.

In the case of `CCCCOC(=O)c1cccc2nc(CCCC)n(Cc3ccc(-c4ccccc4-c4nn[nH]n4)cc3)c12`, the inhibition in [3] came out at 90%; in [5] it was 88%; in [7] it was 78%; in data set [9] it was 76%; in [10] it was 80%. Moreover, the inhibition in vivo at 0.1 mg/kg amounted to 40% in data set [11] and 16% in data set [12].

As to `CCCCc1nc2cccc(C(=O)O)c2n1Cc1ccc(-c2ccccc2-c2nnn(COC(=O)C(C)(C)C)n2)cc1.CCCCc1nc2cccc(C(=O)O)c2n1Cc1ccc(-c2ccccc2-c2nnnn2COC(=O)C(C)(C)C)cc1`, the half-life in [1] was determined as 9.8 min; in [4], 22.7 min; in [8], 3.94 min. Further, the inhibition in data set [2] turned out to be 7%; in data set [3] it was 69%; in data set [5] it was 67%; in [6], 4%; in data set [7], 63%; in data set [9], 32%. Further, in data set [10], the inhibition is 33%.

Take `CCCCc1nc2cccc(C(=O)OCCO)c2n1Cc1ccc(-c2ccccc2-c2nn[nH]n2)cc1`: the inhibition in [3] was 25%; in [5], 21%; in data set [7] it was 11%; in data set [9], 20%; in data set [10] it was 10%. Besides, the inhibition in vivo at 0.1 mg/kg in [11] and in data set [12] was 7% in each case.

Consider `CCCCc1nc2cccc(C(=O)O)c2n1Cc1ccc(-c2ccccc2-c2nn[nH]n2)cc1`, for which the inhibition in vivo at 0.1 mg/kg in data set [11] was 33%; in [12], 8%. Besides, the inhibition was 42% in data set [9] and 45% in data set [10].

For `CCCCc1nc2cccc(C(=O)OCCN(C)C)c2n1Cc1ccc(-c2ccccc2-c2nn[nH]n2)cc1`, the inhibition in [3] worked out at 14%; in data set [5], 26%; in data set [7], 32%; in [9], 9%; in data set [10], 27%. The figures for the inhibition in vivo at 0.1 mg/kg in data set [11] and in data set [12] were 19% and 0%, respectively.

For the compound `CCCCc1nc2cccc(C(=O)O)c2n1Cc1ccc(-c2ccccc2-c2nnnn2C)cc1`, the inhibition turned out to be 53% in data set [3]; 59% in [5]; 56% in data set [7]; 16% in [9]; 29% in data set [10]. Besides, the inhibition in vivo at 0.1 mg/kg in [11] came to 29%; in data set [12] it was 12%.

Turning to `CCCCc1nc2cccc(C(=O)OCCN3CCOCC3)c2n1Cc1ccc(-c2ccccc2-c2nn[nH]n2)cc1`, the inhibition was determined as 96% in [3]; 96% in data set [5]; 96% in [7]; 66% in data set [9]; 96% in [10]. The inhibition in vivo at 0.1 mg/kg in data set [11] was 94%; in [12], 67%.

Consider `CCOc1nc2cccc(C(=O)OCOC(=O)C(C)(C)C)c2n1Cc1ccc(-c2ccccc2-c2nn[nH]n2)cc1`, for which the half-life is 0.48 min in [1], 0.3 min in data set [4] and 0.15 min in [8]. Further, the inhibition was 42% in [2]; 86% in data set [3]; 87% in data set [5]; 77% in data set [6]; 86% in data set [7]; 43% in data set [9]. The same compound gave an inhibition in [10] of 88%.

`CCCCc1nc2cccc(C(=O)OCCN3CCCCC3)c2n1Cc1ccc(-c2ccccc2-c2nn[nH]n2)cc1`: the inhibition in data set [3] amounted to 49%; in data set [5] it was 62%; in data set [7], 69%; in data set [9], 28%; in [10] it was 46%. The inhibition in vivo at 0.1 mg/kg in data set [11] is 47%; in data set [12], 20%.

In the case of `CCCCc1nc2cccc(C(=O)OC)c2n1Cc1ccc(-c2ccccc2-c2nn[nH]n2)cc1`, the inhibition in data set [3] was 27%; in data set [5], 38%; in [7] it was 47%; in data set [9] it was 11%; in [10] it was 50%. Besides, the inhibition in vivo at 0.1 mg/kg was found to be 52% in data set [11] and 11% in data set [12].

With `CCCCc1nc2cccc(C(=O)OCC)c2n1Cc1ccc(-c2ccccc2-c2nn[nH]n2)cc1`, the inhibition in [3] was 63%; in [5], 68%; in data set [9], 47%; in [10], 46%. The inhibition in vivo at 0.1 mg/kg in data set [11] is 25%; in [12] it was 7%.

For the compound `CCCCc1nc2cccc(C(=O)O)c2n1Cc1ccc(-c2ccccc2-c2nnn(C)n2)cc1`, the inhibition in data set [3] was 26%; in data set [5], 13%; in [7], 9%; in [9] it was 23%; in data set [10], 6%. In addition, the results for the inhibition in vivo at 0.1 mg/kg in data set [11] and in [12] were 26% and 22%, respectively.

`CCCCc1nc2cccc(C(=O)OCc3oc(=O)oc3C)c2n1Cc1ccc(-c2ccccc2-c2nnn(Cc3oc(=O)oc3C)n2)cc1.CCCCc1nc2cccc(C(=O)OCc3oc(=O)oc3C)c2n1Cc1ccc(-c2ccccc2-c2nnnn2Cc2oc(=O)oc2C)cc1`: the inhibition worked out at 7% in data set [2]; 46% in data set [3]; 59% in [5]; 9% in data set [6]; 60% in data set [7]; 33% in data set [10]. In [13], this compound showed an Inhibition of 17%.

On to `CCOc1nc2cccc(C(=O)OC(C)OC(C)=O)c2n1Cc1ccc(-c2ccccc2-c2nn[nH]n2)cc1` (stereo not drawn), for which the inhibition came out at 86% in [2]; 75% in data set [3]; 84% in data set [5]; 90% in data set [6]; 86% in data set [7]; 28% in data set [9]. In [10], this compound registered an inhibition of 92%.
